This is a sample that favours compounds with a hit; in the whole collection about 3.6% have one here.
DNA FID counter-1: fluorescent intercalator displacement, NS3 helicase counter-screen | DNA fluorescent intercalator displacement, fluorescence | inhibition, % at 7.9 µM | actives 0.17% (n = 290,000);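 also: 0% = vehicle and 100% = reference compound; higher means more ethidium bromide displaced from hairpin DNA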
NS3 helicase inh: blocks Hepatitis C virus NS3 helicase unwinding | NS3 helicase DNA unwinding, Cy5 molecular beacon fluorescence | inhibition, % at 10.9 µM | actives 0.56% (n = 290,000) | AID 1800;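 active = inhibition above the mean of all tested compounds plus 3 SD, set per campaign, cut at about 35% in these data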;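 also: 0% = DMSO wells and 100% = thioflavine S control wells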
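Assay system – hepatitis C virus NS3 helicase domain fragment enzyme · Buffer or medium – MOPS pH 6.5, MgCl2, DTT, Tween20, BSA · Reagent – Cy5/quencher beacon DNA duplex and ATP to start · Compound – single 10.9 µM dose · Timing – 1 h at 25 °C · Technique – Cy5 beacon fluorescence read at start and 1 h · Measure – % inhibition of unwinding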
GRIN3A LBD mod: NR3A (human) ligand-binding domain modulation; actives 2.5% (n = 340,000); AID 1259313; NR3A LBD differential scanning fluorimetry, Tm shift; 0% = protein alone, 100% = glycine-bound protein; Tm shift relative to glycine control, % at 25 µM;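 active = melting temperature shift of at least 10% of the positive control shift, at one fixed dose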
ZTA counter: counter-screen for EBNA-1 inhibitors: inhibitors of Epstein-Barr virus ZTA. P03206. ZTA-DNA binding, fluorescence polarization. inhibition, % at 11 µM. actives 0.15% (n = 320,000); in the data active = inhibition above about 33%
Target sequence (P03206 whole entry, looked up): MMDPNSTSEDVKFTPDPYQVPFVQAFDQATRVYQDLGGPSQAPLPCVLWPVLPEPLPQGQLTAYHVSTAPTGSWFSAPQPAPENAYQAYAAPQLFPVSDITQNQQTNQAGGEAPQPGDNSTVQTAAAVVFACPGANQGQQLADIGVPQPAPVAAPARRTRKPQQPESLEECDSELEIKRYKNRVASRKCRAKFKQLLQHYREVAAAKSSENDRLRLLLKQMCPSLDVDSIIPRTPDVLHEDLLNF
FGF22 binding-1: binders of recombinant human FGF22 by thermal shift; activity (Tm shift, normalised), % at 9.99 µM; AID 651658; actives 1.5% (n = 340,000); Q9HCT0; SYPRO orange fluorescence; percent of sucrose octasulfate shift, DMSO zero;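 active = mean Tm shift, scaled 0 neutral to 100 positive control, at about 1.3% or above, every replicate too, limit read from the data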
Target sequence (Q9HCT0 whole entry, looked up): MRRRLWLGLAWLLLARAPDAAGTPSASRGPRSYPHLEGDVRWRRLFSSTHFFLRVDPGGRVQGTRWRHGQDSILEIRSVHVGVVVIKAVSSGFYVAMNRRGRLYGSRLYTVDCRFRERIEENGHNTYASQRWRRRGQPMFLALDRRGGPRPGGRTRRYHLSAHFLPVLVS
EBNA-1 inhibitor: blocks EBNA-1 binding to DNA; EBNA-1 DNA binding, fluorescence polarization; actives 0.34% (n = 300,000); inhibition, % at 14.8 µM; in the data active = inhibition above about 28%
NS3 helicase cf: confirmation of Hepatitis C virus NS3 helicase inhibitors; shares compounds with NS3 helicase inh; NS3 helicase DNA unwinding, Cy5 molecular beacon fluorescence; inhibition, % at 10.9 µM; actives 31% (n = 1,600); AID 1943;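 active = inhibition above the mean of all tested compounds plus 3 SD, cutoff set per campaign, cut at about 36% in these data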
DNA FID counter-2: counter-screen for HCV NS3 helicase inhibitors: DNA intercalator displacement | shares compounds with NS3 helicase inh | actives 4% (n = 1,600) | inhibition, % at 7.9 µM | AID 1945 | DNA fluorescent intercalator displacement, fluorescence;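 also: 0% = vehicle and 100% = reference compound; higher means more displacement of ethidium bromide from the DNA hairpin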
ZTA inh confirm: EBV ZTA DNA binding inhibition, confirmation. Zta-ZRE DNA binding, fluorescence polarization. inhibition, % at 11.1 µM. actives 30% (n = 320). shares compounds with ZTA counter;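 active = mean inhibition across triplicate runs above the hit threshold derived for the original primary screen, cut at about 33% in these data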;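 also: 0% = Zta with DMSO and 100% = wells lacking Zta protein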
EBNA1 counter: EBNA-1 DNA binding inhibition, counter-screen for ZTA. shares compounds with ZTA counter. fluorescence polarization. inhibition, % at 14.8 µM. 320 tested, under 10 active. AID 2362; call rule not given here
FGF22 binding-2: binders of human FGF22 by thermal shift; shares compounds with FGF22 binding-1; recombinant FGF22 thermal shift, SYPRO orange fluorescence; thermal shift activity, °C (ΔTm) at 38 µM; actives 2% (n = 1,000);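 active = fitted rise in melting shift crosses a set limit at or below the top valid dose tested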
TSA no protein: counter-screen for FGF22 binders: compound-only thermal shift, no protein | shares compounds with FGF22 binding-1 | compound-only SYPRO orange thermal shift counter-screen | AC50, µM (series often up to 38 µM) | actives 2% (n = 1,000);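 active = rising signal whose fitted curve reaches the 0.54 level within the top valid dose, showing a melting point, actives reach about 13 µM in these data; inactive = the rest, including activity in the opposite direction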; also: value is where the raw curve crosses a fixed level and not half-maximal
Numbers without * were called inactive; i = inactive; . = not tested or not shown; + = active, no number; ! = not active in a repeat. Rule as the data show it, unless noted: active = inhibition above about 37%; inactive = the rest.

SMILES | DNA FID counter-1 | NS3 helicase inh | GRIN3A LBD mod | ZTA counter | FGF22 binding-1 | EBNA-1 inhibitor | FGF22 binding-2 | TSA no protein | others
O=C(Cc1cccnc1)N1CCCCN2[C@@H](CO)[C@@H](c3ccc(C#CC4CCCC4)cc3)[C@@H]2C1 | . | . | . | . | -1 | . | . | .
COC(=O)[C@H]1[C@H](CO)[C@H]2Cn3c(ccc(/C=C/c4ccccc4)c3=O)[C@@H]1N2C(=O)C1CCC1 | . | . | . | . | 0 | . | . | .
OC(CNCCc1c[nH]c2ccccc12)c1ccccc1 (centres undefined) | 4 | -5 | -1 | 2 | 1.4* | 16 | -0.17 | i
CCCCOP(=O)(OCCCC)/C(C#N)=C(/C)O | 1 | 0 | 3 | + | . | -6 | . | . | ZTA inh confirm=0;EBNA1 counter=-8
O=C(Cc1ccccc1)N1CCCCN2[C@@H](CO)[C@H](c3ccc(-c4ccccc4)cc3)[C@@H]2C1 | . | . | . | . | 0 | . | . | .
CC(C)n1c(=O)c(C=Nc2ccc(F)cc2)c(O)n(Cc2ccco2)c1=O | -43 | 48* | -3 | -5 | 0 | -5 | . | . | NS3 helicase cf=-5;DNA FID counter-2=5
COc1cccc(-c2ccc([C@@H]3[C@H]4CN(C(=O)Cc5ccncc5)CCCCN4[C@H]3CO)cc2)c1 | . | . | . | . | 1 | . | . | .
N/C(=N\[N+](=O)[O-])NCCCC(NC(=O)CNC(=O)c1ccccc1)C(=O)O (centres undefined) | 0 | -4 | 1 | 6 | 2.5* | -15 | 0.08 | i
CCC(C)n1c(O)c(C(c2ccccn2)c2c(O)n(C(C)CC)c(=S)[nH]c2=O)c(=O)[nH]c1=S (centres undefined) | 5 | 10 | -4 | 2 | 26* | 7 | -0.062 | i
O=C(Cc1ccccc1)N1CC2(C1)[C@H](c1ccccc1)[C@H](CO)N2Cc1cccc(F)c1 | . | . | . | . | 0 | . | . | .
Cc1cc(N2CCN(C)CC2)nc2ccccc12 | 0 | -1 | -5 | -7 | 0 | -2 | . | .
COc1ccc(-c2ccc3n(c2=O)C[C@@H]2[C@@H](CO)[C@H](C(=O)O)[C@H]3N2C(=O)c2ccccc2F)cc1 | . | . | . | . | 0 | . | . | .
CCC(C)n1c(O)c(C=NC(C)c2ccccc2)c(=O)[nH]c1=S (centres undefined) | -25 | -28 | -1 | 0 | 0 | 0 | . | .
Cc1ccc(S(=O)(=O)N(C)C[C@H]2Oc3cc(Br)ccc3S(=O)(=O)N([C@H](C)CO)C[C@@H]2C)cc1 | . | . | . | . | 1.6*! | . | -1.9 | 10µM*
Cc1ccc(S(=O)(=O)N(C)C[C@@H]2Oc3cc(Br)ccc3S(=O)(=O)N([C@@H](C)CO)C[C@H]2C)cc1 | . | . | . | . | 2.2* | . | -0.038 | i
CC(=O)/C=C/c1ccccc1 | . | . | 5 | . | 0 | . | . | .
O=C(c1cccc2ccccc12)C1CCCN(Cc2ccon2)C1 (centres undefined) | -10 | -9 | -1 | -10 | 2.2* | 1 | -0.008 | i
O=c1[nH]c2ccccc2c(=O)n1-c1ccc(Cl)cc1Cl | -3 | -2 | -2 | 35* | 0 | 3 | . | . | ZTA inh confirm=6;EBNA1 counter=-2
CCOc1ccccc1-n1c(O)c(C=Nc2ccc(N(CC)CC)cc2)c(=O)[nH]c1=O | -16 | 54* | -1 | 37* | . | 0 | . | . | NS3 helicase cf=-7;DNA FID counter-2=-12;ZTA inh confirm=5;EBNA1 counter=0
CC=Cc1ccc2n(c1=O)C[C@@H]1[C@@H](CO)[C@H](C(=O)OC)[C@H]2N1C(=O)CC1CC1 (mixture of isomers) | . | . | . | . | 0 | . | . | .
O=C(Cc1ccccc1)N1CCCCN2[C@H](C1)[C@@H](c1ccc(C#Cc3ccccc3)cc1)[C@@H]2CO | . | . | . | . | 0 | . | . | .
CCN(CC)c1ccc(N=Cc2c(O)n(-c3ccccc3)c(=O)[nH]c2=O)cc1 | -16 | 16 | 0 | 38* | 0 | 10 | . | . | ZTA inh confirm=1;EBNA1 counter=-4
Cn1cc(C(=O)N2CCOCC2)c2ccccc21 | -4 | -5 | -1 | 6 | . | 3 | . | .

High-throughput results deposited in PubChem by several laboratories.
